This passage reports MIC results from ChEMBL document CHEMBL1773057, “Design, synthesis and in vitro antimicrobial evaluation of novel Imidazo[1,2-a]pyridine and imidazo[2,1-b][1,3]benzothiazole motifs” (2011).

In brackets after ≈: the same amount, converted by molar mass.

Format in all cases: functional
Experiment [1] relates to Escherichia coli. Put plainly: Antimicrobial activity against Escherichia coli after 24 hrs by broth microdilution method. The essentials: (§1)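 Broth microdilution. Bacteria were grown on Mueller-Hinton agar and diluted in Mueller-Hinton broth. Compounds were made as 1000 µg/mL stocks in 50% DMSO/H₂O and added to wells as two-fold dilutions starting at 500 µg/mL, then inoculated. Sealed plates were incubated at 37 °C for 24 h in a humid chamber. MIC was the lowest concentration with no visible turbidity.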
(In general: In broth dilution the organism is exposed to a series of concentrations in liquid medium.)

Experiment [2] concerns Aspergillus flavus. Put plainly: Antimicrobial activity against Aspergillus flavus after 48 hrs by broth microdilution method. The essentials:
(§2)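 Fungi were grown on Sabouraud dextrose agar. Inocula were prepared in Sabouraud liquid medium at 37 °C for 12 h, then diluted in RPMI-1640 with L-glutamine, MOPS-buffered at pH 7. Compounds were made as 1000 µg/mL stocks in 50% DMSO/H₂O and tested as two-fold dilutions from 500 µg/mL. Sealed plates were incubated at 37 °C for 48 h in a humid chamber. MIC was the lowest concentration without visible turbidity.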

Experiment [3] deals with Pseudomonas aeruginosa. As to the kind of experiment: Antimicrobial activity against Pseudomonas aeruginosa after 24 hrs by broth microdilution method. The gist of the method:
as §1

Experiment [4] has as its system Priestia megaterium. Put plainly: Antimicrobial activity against Bacillus megaterium after 24 hrs by broth microdilution method. The gist of the method: as §1
The subject of experiment [5] is Nannizzia gypsea. As to the kind of experiment: Antimicrobial activity against Microsporum gypseum after 48 hrs by broth microdilution method. The essentials:
as §2

Experiment [6] concerns Candida parapsilosis. Put plainly: Antimicrobial activity against Candida parapsilosis after 48 hrs by broth microdilution method. The note with it: Lodderomyces parapsilosis. The gist of the method:
as §2

The test system of experiment [7] is Candida albicans. Put plainly: Antimicrobial activity against Candida albicans after 48 hrs by broth microdilution method. The gist of the method: as §2
Experiment [8] has as its system Staphylococcus aureus. Put plainly: Antimicrobial activity against Staphylococcus aureus after 24 hrs by broth microdilution method. The gist of the method: as §1
For experiment [9], the system named is Klebsiella aerogenes. Put plainly: Antimicrobial activity against Enterobacter aerogenes after 24 hrs by broth microdilution method. The essentials: as §1
Experiment [10] relates to Enterococcus faecalis. As to the kind of experiment: Antimicrobial activity against Enterococcus faecalis after 24 hrs by broth microdilution method. The gist of the method:
as §1

Turning to `COc1ccc2[nH]cc(-c3nc4sc5cc(F)ccc5n4c3Nc3ccc(F)cc3)c2c1`, the minimum inhibitory concentration (MIC) (commonly the smallest concentration in the dilution series that meets the test's criterion for growth inhibition) in experiment [1] is 19.7 µg/mL (≈ 44.1 µM); in [2], 15.5 µg/mL (≈ 34.8 µM); in experiment [3], 18.5 µg/mL (≈ 41.5 µM); in experiment [4], 23.4 µg/mL (≈ 52.5 µM); in experiment [5], 19.6 µg/mL (≈ 44 µM); in experiment [6], 16.6 µg/mL (≈ 37.2 µM). Also, the MIC was 17.5 µg/mL (≈ 39.2 µM) in experiment [7], 17.4 µg/mL (≈ 38.9 µM) in experiment [8], 17.8 µg/mL (≈ 40 µM) in [9] and 19.5 µg/mL (≈ 43.8 µM) in [10].
As to `COc1ccc2c(c1)sc1nc(-c3c[nH]c4ccc(Br)cc34)c(Nc3ccc(F)cc3)n12`, the MIC is 8.12 µg/mL (≈ 16 µM) in experiment [1]; 3.21 µg/mL (≈ 6.33 µM) in experiment [2]; 9.69 µg/mL (≈ 19.1 µM) in experiment [3]; 13.2 µg/mL (≈ 26.1 µM) in [4]; 4.14 µg/mL (≈ 8.16 µM) in experiment [5]; 5.63 µg/mL (≈ 11.1 µM) in [6]. Moreover, the minimal inhibitory concentration (MIC) was determined as 4.12 µg/mL (≈ 8.12 µM) in experiment [7], 7.33 µg/mL (≈ 14.4 µM) in experiment [8], 8.13 µg/mL (≈ 16 µM) in experiment [9] and 10.6 µg/mL (≈ 20.8 µM) in experiment [10].
Take `OC(Cn1cncn1)(Cn1cncn1)c1ccc(F)cc1F` [FLUCONAZOLE]: the MIC in experiment [2] is 9.22 µg/mL (≈ 30.1 µM); in experiment [5], 6.57 µg/mL (≈ 21.5 µM); in experiment [6] it was 4.35 µg/mL (≈ 14.2 µM); in experiment [7], 2.11 µg/mL (≈ 6.89 µM).
In the case of `O=[N+]([O-])c1ccc(-c2cnc(-c3ccc4nc(-c5c[nH]c6ccc(Br)cc56)c(Nc5ccc(F)cc5)n4c3)[nH]2)cc1`, the minimal inhibitory concentration (MIC) in [1] came out at 2.13 µg/mL (≈ 3.5 µM); in experiment [2], 9.35 µg/mL (≈ 15.4 µM); in [3], 2.11 µg/mL (≈ 3.47 µM); in experiment [4] it was 4.24 µg/mL (≈ 6.97 µM); in experiment [5], 7.44 µg/mL (≈ 12.2 µM); in [6], 6.22 µg/mL (≈ 10.2 µM). Further, the MIC in experiment [7] is 8.72 µg/mL (≈ 14.3 µM); in experiment [8], 2.52 µg/mL (≈ 4.14 µM); in [9], 2.35 µg/mL (≈ 3.86 µM); in experiment [10] it was 3.17 µg/mL (≈ 5.21 µM).
Turning to `Cc1ccc(-c2cnc(-c3ccc4nc(-c5cnc6ccc(Br)cc6c5)c(Nc5ccc(F)cc5)n4c3)[nH]2)cc1`, the MIC in experiment [1] was 3.42 µg/mL (≈ 5.8 µM); in experiment [2] it was 12.6 µg/mL (≈ 21.4 µM); in experiment [3] it was 2.89 µg/mL (≈ 4.9 µM); in experiment [4] it was 5.14 µg/mL (≈ 8.72 µM); in experiment [5], 11.5 µg/mL (≈ 19.5 µM); in [6], 12.6 µg/mL (≈ 21.3 µM). The MIC in experiment [7] was 13.1 µg/mL (≈ 22.3 µM); in experiment [8], 1.95 µg/mL (≈ 3.31 µM); in experiment [9] it was 2.78 µg/mL (≈ 4.72 µM); in experiment [10] it was 2.26 µg/mL (≈ 3.83 µM).
`O=[N+]([O-])c1ccc(-c2nnc(-c3ccc4nc(-c5cnc6ccc(Br)cc6c5)c(Nc5ccc(F)cc5)n4c3)o2)cc1`: the MIC in experiment [1] was found to be 1.72 µg/mL (≈ 2.76 µM); in experiment [2], 7.15 µg/mL (≈ 11.5 µM); in experiment [3], 1.58 µg/mL (≈ 2.54 µM); in experiment [4] it was 3.11 µg/mL (≈ 5 µM); in [5] it was 8.27 µg/mL (≈ 13.3 µM); in experiment [6], 5.34 µg/mL (≈ 8.58 µM). Further, the MIC in experiment [7] was 6.4 µg/mL (≈ 10.3 µM); in experiment [8], 1.45 µg/mL (≈ 2.33 µM); in experiment [9], 1.27 µg/mL (≈ 2.04 µM); in experiment [10], 2.13 µg/mL (≈ 3.42 µM).
Regarding `Fc1ccc(Nc2c(-c3cnc4ccc(Br)cc4c3)nc3ccc(-c4nnc(-c5ccc(F)cc5)o4)cn23)cc1`, the MIC in [1] is 0.75 µg/mL (≈ 1.26 µM); in experiment [2], 1.32 µg/mL (≈ 2.22 µM); in [3] it was 0.75 µg/mL (≈ 1.26 µM); in [4], 2.21 µg/mL (≈ 3.71 µM); in experiment [5], 1.14 µg/mL (≈ 1.91 µM); in [6], 1.35 µg/mL (≈ 2.27 µM). The MIC in experiment [7] was 1.22 µg/mL (≈ 2.05 µM); in [8], 0.46 µg/mL (≈ 0.773 µM); in [9] it was 0.41 µg/mL (≈ 0.689 µM); in [10], 1.38 µg/mL (≈ 2.32 µM).
Consider `Cc1ccc2[nH]cc(-c3nc4sc5cc(F)ccc5n4c3Nc3ccc(F)cc3)c2c1`, for which the MIC came to 14.5 µg/mL (≈ 33.7 µM) in experiment [1]; 14.6 µg/mL (≈ 33.8 µM) in experiment [2]; 16.2 µg/mL (≈ 37.6 µM) in [3]; 22.1 µg/mL (≈ 51.5 µM) in experiment [4]; 10.5 µg/mL (≈ 24.5 µM) in experiment [5]; 16.5 µg/mL (≈ 38.3 µM) in experiment [6]. Besides, the MIC is 14.6 µg/mL (≈ 34 µM) in [7], 10.1 µg/mL (≈ 23.5 µM) in experiment [8], 14.6 µg/mL (≈ 34 µM) in experiment [9] and 9.17 µg/mL (≈ 21.3 µM) in [10].
As for `Fc1ccc(Nc2c(-c3c[nH]c4ccc(F)cc34)nc3sc4cc(F)ccc4n23)cc1`, the MIC in experiment [1] worked out at 0.14 µg/mL (≈ 0.322 µM); in [2], 1.15 µg/mL (≈ 2.65 µM); in [3], 0.11 µg/mL (≈ 0.253 µM); in experiment [4], 1.52 µg/mL (≈ 3.5 µM); in [5], 1.23 µg/mL (≈ 2.83 µM); in [6], 1.24 µg/mL (≈ 2.85 µM). The MIC is 1.15 µg/mL (≈ 2.65 µM) in [7], 0.18 µg/mL (≈ 0.414 µM) in [8], 0.23 µg/mL (≈ 0.529 µM) in [9] and 0.41 µg/mL (≈ 0.944 µM) in experiment [10].
For `CC1(C)S[C@@H]2[C@H](NC(=O)[C@H](N)c3ccc(O)cc3)C(=O)N2[C@H]1C(=O)O` [AMOXICILLIN], the MIC in [1] was found to be 15.3 µg/mL (≈ 41.9 µM); in experiment [3], 14.7 µg/mL (≈ 40.1 µM); in experiment [4] it was 2.28 µg/mL (≈ 6.24 µM); in [8], 12.9 µg/mL (≈ 35.4 µM); in experiment [9], 3.45 µg/mL (≈ 9.44 µM); in experiment [10] it was 1.62 µg/mL (≈ 4.43 µM).
